Measured values from ChEMBL document CHEMBL4477254, “Synthesis and biological evaluation of some novel triazole hybrids of curcumin mimics and their selective anticancer activity against breast and prostate cancer cell lines” (Bioorg Med Chem Lett, 2016).

test system: MDA-MB-231; test: Cytotoxicity against human MDA-MB-231 cells assessed as decrease in cell viability after 24 hrs by MTT assay; assay type: functional, cell-based; conditions: MDA-MB-231, 24 h
How it was run: (§1)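 Cell viability by MTT after 24 h compound exposure; curcumin as standard. IC50 in µM from three independent experiments, expressed as mean ± SE.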

| Compound | IC50 [µM] |
| --- | --- |
| COC(=O)Nc1nc2cc(C(=O)c3cccs3)ccc2[nH]1 [NOCODAZOLE] | 1.1 |
| Cc1ccc(/C=C2\CN(C(=S)SCc3cn(Cc4cccc(Cl)c4)nn3)C/C(=C\c3ccc(C)cc3)C2=O)cc1 | 83 |
| COc1ccc(/C=C2\CN(C(=S)SCc3cn(Cc4ccc(F)cc4)nn3)C/C(=C\c3ccc(OC)cc3)C2=O)cc1 | > 100 |
| O=c1[nH]cc(F)c(=O)[nH]1 [FLUOROURACIL] | 19 |
| O=C1/C(=C/c2ccccc2F)CN(C(=S)SCc2cn(Cc3ccccc3Cl)nn2)C/C1=C\c1ccccc1F | 100 |
| COc1ccc(/C=C2\CN(C(=S)SCc3cn(Cc4ccccc4F)nn3)C/C(=C\c3ccc(OC)cc3)C2=O)cc1 | > 100 |

test system: MCF7; test: Induction of mitochondrial membrane depolarization in human MCF7 cells at 10 uM after 24 hrs by JC-1 staining based flow cytometry (reference value: 11%); assay type: functional; conditions: not given

| Compound | Activity [%] |
| --- | --- |
| N#CC(C#N)=NNc1cccc(Cl)c1 [CARBONYL CYANIDE M-CHLOROPHENYLHYDRAZONE] | 86.65 |

test system: PC-3; test: Cytotoxicity against human PC3 cells assessed as decrease in cell viability after 24 hrs by MTT assay; assay type: functional, cell-based; conditions: PC-3, 24 h; how it was run: as §1

| Compound | IC50 [µM] |
| --- | --- |
| COC(=O)Nc1nc2cc(C(=O)c3cccs3)ccc2[nH]1 [NOCODAZOLE] | 2.5 |
| Cc1ccc(/C=C2\CN(C(=S)SCc3cn(Cc4cccc(Cl)c4)nn3)C/C(=C\c3ccc(C)cc3)C2=O)cc1 | > 80 |
| COc1ccc(/C=C2\CN(C(=S)SCc3cn(Cc4ccc(F)cc4)nn3)C/C(=C\c3ccc(OC)cc3)C2=O)cc1 | 45.6 |
| O=c1[nH]cc(F)c(=O)[nH]1 [FLUOROURACIL] | 13.3 |
| O=C1/C(=C/c2ccccc2F)CN(C(=S)SCc2cn(Cc3ccccc3Cl)nn2)C/C1=C\c1ccccc1F | > 80 |
| COc1ccc(/C=C2\CN(C(=S)SCc3cn(Cc4ccccc4F)nn3)C/C(=C\c3ccc(OC)cc3)C2=O)cc1 | 31.5 |

test system: HEK293; test: Cytotoxicity against human HEK293 cells assessed as decrease in cell viability after 24 hrs by MTT assay; assay type: cell-based; conditions: HEK293, 24 h; how it was run: as §1

| Compound | IC50 [µM] |
| --- | --- |
| COC(=O)Nc1nc2cc(C(=O)c3cccs3)ccc2[nH]1 [NOCODAZOLE] | 5.1 |
| O=c1[nH]cc(F)c(=O)[nH]1 [FLUOROURACIL] | 40 |

test system: PC-3; test: Induction of mitochondrial membrane depolarization in human PC3 cells at 3 uM after 24 hrs by JC-1 staining based flow cytometry (reference value: 4.51%); assay type: functional; conditions: not given

| Compound | Activity [%] |
| --- | --- |
| N#CC(C#N)=NNc1cccc(Cl)c1 [CARBONYL CYANIDE M-CHLOROPHENYLHYDRAZONE] | 35.82 |

test system: 4T1; test: Potency index, ratio of curcumin IC50 to compound IC50 in mouse 4T1 cells; assay type: functional; conditions: not given
How it was run: (§2)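 IC50 came from an MTT viability assay after 24 h compound exposure, with curcumin run as the standard. Values are mean ± SE of three independent experiments. The index is the curcumin IC50 divided by the compound IC50 in the same cell line.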

| Compound | Ratio IC50 |
| --- | --- |
| O=C1/C(=C/c2ccccc2F)CN(C(=S)SCc2cn(Cc3ccccc3Cl)nn2)C/C1=C\c1ccccc1F | <=9.3 |

test system: PC-3; test: Potency index, ratio of curcumin IC50 to compound IC50 in human PC3 cells; assay type: functional; conditions: not given; how it was run: as §2

| Compound | Ratio IC50 |
| --- | --- |
| COc1ccc(/C=C2\CN(C(=S)SCc3cn(Cc4ccccc4F)nn3)C/C(=C\c3ccc(OC)cc3)C2=O)cc1 | <=5.7 |

test system: DU-145; test: Cytotoxicity against human DU145 cells assessed as decrease in cell viability after 24 hrs by MTT assay; assay type: functional, cell-based; conditions: DU-145, 24 h; how it was run: as §1

| Compound | IC50 [µM] |
| --- | --- |
| COC(=O)Nc1nc2cc(C(=O)c3cccs3)ccc2[nH]1 [NOCODAZOLE] | 2.2 |
| Cc1ccc(/C=C2\CN(C(=S)SCc3cn(Cc4cccc(Cl)c4)nn3)C/C(=C\c3ccc(C)cc3)C2=O)cc1 | > 80 |
| COc1ccc(/C=C2\CN(C(=S)SCc3cn(Cc4ccc(F)cc4)nn3)C/C(=C\c3ccc(OC)cc3)C2=O)cc1 | 74.6 |
| O=c1[nH]cc(F)c(=O)[nH]1 [FLUOROURACIL] | 24.2 |
| O=C1/C(=C/c2ccccc2F)CN(C(=S)SCc2cn(Cc3ccccc3Cl)nn2)C/C1=C\c1ccccc1F | 46.3 |
| COc1ccc(/C=C2\CN(C(=S)SCc3cn(Cc4ccccc4F)nn3)C/C(=C\c3ccc(OC)cc3)C2=O)cc1 | 54.5 |

test system: MCF7; test: Cytotoxicity against human MCF7 cells assessed as decrease in cell viability after 24 hrs by MTT assay; assay type: functional, cell-based; conditions: MCF7, 24 h; how it was run: as §1

| Compound | IC50 [µM] |
| --- | --- |
| COC(=O)Nc1nc2cc(C(=O)c3cccs3)ccc2[nH]1 [NOCODAZOLE] | 0.42 |
| Cc1ccc(/C=C2\CN(C(=S)SCc3cn(Cc4cccc(Cl)c4)nn3)C/C(=C\c3ccc(C)cc3)C2=O)cc1 | > 100 |
| COc1ccc(/C=C2\CN(C(=S)SCc3cn(Cc4ccc(F)cc4)nn3)C/C(=C\c3ccc(OC)cc3)C2=O)cc1 | > 100 |
| O=C1/C(=C/c2ccccc2F)CN(C(=S)SCc2cn(Cc3ccccc3Cl)nn2)C/C1=C\c1ccccc1F | 78.7 |
| COc1ccc(/C=C2\CN(C(=S)SCc3cn(Cc4ccccc4F)nn3)C/C(=C\c3ccc(OC)cc3)C2=O)cc1 | 79.4 |

test system: 4T1; test: Cytotoxicity against mouse 4T1 cells assessed as decrease in cell viability after 24 hrs by MTT assay; assay type: functional, cell-based; conditions: 4T1, 24 h; how it was run: as §1

| Compound | IC50 [µM] |
| --- | --- |
| COC(=O)Nc1nc2cc(C(=O)c3cccs3)ccc2[nH]1 [NOCODAZOLE] | 1.3 |
| Cc1ccc(/C=C2\CN(C(=S)SCc3cn(Cc4cccc(Cl)c4)nn3)C/C(=C\c3ccc(C)cc3)C2=O)cc1 | 53.4 |
| COc1ccc(/C=C2\CN(C(=S)SCc3cn(Cc4ccc(F)cc4)nn3)C/C(=C\c3ccc(OC)cc3)C2=O)cc1 | > 100 |
| O=c1[nH]cc(F)c(=O)[nH]1 [FLUOROURACIL] | 23 |
| O=C1/C(=C/c2ccccc2F)CN(C(=S)SCc2cn(Cc3ccccc3Cl)nn2)C/C1=C\c1ccccc1F | 43.6 |
| COc1ccc(/C=C2\CN(C(=S)SCc3cn(Cc4ccccc4F)nn3)C/C(=C\c3ccc(OC)cc3)C2=O)cc1 | 49.9 |
